Here are results for ten molecules from ChEMBL document CHEMBL1123795, “Inhibitors of dopamine beta-hydroxylase. 3. Some 1-(pyridylmethyl)imidazole-2-thiones” (J Med Chem, 1987).

A word on the IC50: it is the midpoint of a concentration-inhibition curve. Broadly, the inhibition is the drop in the measured response relative to a control, in per cent.

Experiment [1] concerns the target T1, Dopamine beta-hydroxylase (Rattus norvegicus, UniProt Q05754).
T1 sequence (Q05754 whole entry): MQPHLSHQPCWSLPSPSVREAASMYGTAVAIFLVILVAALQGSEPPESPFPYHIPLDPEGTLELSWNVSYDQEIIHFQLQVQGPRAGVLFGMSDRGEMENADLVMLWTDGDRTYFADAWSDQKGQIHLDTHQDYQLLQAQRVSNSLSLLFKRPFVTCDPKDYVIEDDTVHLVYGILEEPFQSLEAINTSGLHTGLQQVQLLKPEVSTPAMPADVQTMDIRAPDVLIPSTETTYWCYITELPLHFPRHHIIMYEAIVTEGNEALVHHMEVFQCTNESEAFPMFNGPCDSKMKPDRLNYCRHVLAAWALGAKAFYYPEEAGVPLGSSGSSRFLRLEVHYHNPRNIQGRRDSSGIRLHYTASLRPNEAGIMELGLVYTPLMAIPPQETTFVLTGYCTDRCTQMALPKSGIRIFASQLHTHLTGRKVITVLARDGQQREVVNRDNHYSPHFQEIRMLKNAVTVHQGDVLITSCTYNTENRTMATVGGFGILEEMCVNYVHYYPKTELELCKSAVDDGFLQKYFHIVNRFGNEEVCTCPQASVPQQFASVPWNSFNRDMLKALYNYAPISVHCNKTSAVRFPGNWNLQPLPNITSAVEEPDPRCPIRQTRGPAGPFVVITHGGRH
In words: Inhibition of Dopamine beta hydroxylase in spontaneously hypertensive rats; Value ranges from 89-121.

For experiment [2], the system named is Rattus norvegicus. In words: Antihypertensive activity was determined by decrease in blood pressure response in spontaneously hypertensive rat was determined after intraperitoneal administration at a dose of 50 mg/kg. The class given is functional. Summed up:
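SHR received a single 50 mg/kg ip dose given as a solution in 20% DMF. Blood pressure was read 2 h after dosing, and the reduction (±SEM) was expressed relative to vehicle-dosed control animals.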

In experiment [3] the test system is Rattus norvegicus. The experiment can be described thus: Percent increase in DA/NE ratio was determined from assay of DA and NE in the mesenteric artery of spontaneously hypertensive rat after two doses for 50 mg/kg peroral administration. The following applies: route oral. The class given is functional. The procedure, abridged: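 SHR received two 50 mg/kg doses 18 h apart as suspensions in a 5% PEG 400, 1% methocel vehicle. DA and NE were then assayed in mesenteric artery. The percent change in DA/NE ratio (±SEM) was expressed relative to vehicle-dosed controls.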

Experiment [4] addresses T1, Dopamine beta-hydroxylase. The experiment can be described thus: Inhibition of Dopamine beta hydroxylase in spontaneously hypertensive rats; Value range from 8.9-13.
Experiment [5] has as its target T2, Dopamine beta-hydroxylase (Rattus norvegicus) (UniProt Q05754).
T2 sequence (whole entry): T1 sequence (Q05754 whole entry)
In words: Inhibition of Dopamine beta hydroxylase in spontaneously hypertensive rats at a concentration of 10e-4. The procedure, abridged: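 The DBH assay was run in vitro, with percent inhibition of product formation versus control measured at 10⁻⁴ M compound.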

Experiment [6] has as its target T1, Dopamine beta-hydroxylase. The experiment can be described thus: Inhibition of Dopamine beta hydroxylase in spontaneously hypertensive rats; Value ranges from 21-35.
Experiment [7] deals with T1, Dopamine beta-hydroxylase.
Experiment [8] addresses T1, Dopamine beta-hydroxylase. The experiment can be described thus: Inhibition of Dopamine beta hydroxylase in spontaneously hypertensive rats; Value ranges from 1.3-4.6.
For experiment [9], the target named is T1, Dopamine beta-hydroxylase. In words: Inhibition of Dopamine beta hydroxylase in spontaneously hypertensive rats; Value ranges from 0.4-1.1.
Experiment [10] deals with T1, Dopamine beta-hydroxylase. The experiment can be described thus: Inhibition of Dopamine beta hydroxylase in spontaneously hypertensive rats; Value ranges from 76-220.

For `Sc1nccn1Cc1cccnc1`, in [1], the IC50 amounted to 104 µM. In addition, the “Decrease in blood pressure” value in [2] is 34 mmHg. In experiment [3], the Increase stood at 52%.
Turning to `S=c1[nH]ccn1Cc1ccccc1`, half-maximal inhibition in [4] (IC50) was put at 11 µM.
In experiment [5], `Oc1ccc(Cn2ccnc2S)cn1` returned an inhibition of 7%.
As to `COc1ccc(Cn2ccnc2S)cn1`, in experiment [5], the inhibition worked out at 17%.
With `Oc1ccc(Cn2ccnc2S)nc1`, the “Decrease in blood pressure” value in experiment [2] is listed as 22 mmHg. This molecule registered an IC50 in experiment [6] of 27 µM.
For the molecule `Fc1cc(F)cc(Cn2cc[nH]c2=S)c1`, the “Decrease in blood pressure” value in experiment [2] is reported as 50 mmHg. Also, in experiment [3], the Increase was determined as 407%. For the same molecule, the IC50 in [7] amounted to 1.2 µM.
In [8], `Oc1ccc(Cn2cc[nH]c2=S)cc1` showed an IC50 of 2.6 µM. The “Decrease in blood pressure” value in [2] amounted to 22 mmHg. In addition, in experiment [3], the Increase was 95%.
`CCCCc1ccc(C(=O)O)nc1` [FUSARIC ACID] gave an IC50 in experiment [9] of 0.7 µM. Also, the “Decrease in blood pressure” value in [2] is listed as 54 mmHg. Moreover, the Increase in experiment [3] stood at 80%.
Take `Sc1nccn1Cc1ccccn1`: the IC50 in [10] worked out at 131 µM. For the same molecule, the “Decrease in blood pressure” value in [2] amounted to 35 mmHg. The Increase in experiment [3] turned out to be 141%.
`Sc1nccn1Cc1ccncc1` showed an inhibition in experiment [5] of 17%. Besides, the “Decrease in blood pressure” value in experiment [2] is reported as 38 mmHg. Besides, the Increase in experiment [3] worked out at 49%.
